Most compounds without a hit are left out; they make up all but 5.9% or so of the library.
Pf Dd2 inh = blocks growth of Plasmodium falciparum Dd2 parasites; P. falciparum Dd2 growth, SYBR Green, 72 h; stronger effect = lower value; activity change, % at 10 µM; 94,000 tested, 2.3% active; in the data active means activity change below about -80%; inconclusive means no clear call, values can overlap the other calls
IDH1 R132H inh = inhibitors of human IDH1 R132H; IDH1 R132H reductase, diaphorase/resazurin fluorescence, 60 min; inhibition, % at 10 µM; 70,000 tested, 0.18% active; in the data active means inhibition above about 34%; inconclusive means no clear call, values can overlap the other calls; inactive means below about 11%;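 further: 0% = DMSO and 100% = no enzyme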
KDM4C inh = KDM4C (human) demethylase inhibition; Q9H3R0; GST-KDM4C 2-372, H3K9me3 peptide, LANCE TR-FRET; inhibition, % at 12.5 µM; 96,000 tested, 0.15% active; AID 720574;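 active means mean replicate inhibition above about 25%, with at least 55% of replicates also reaching it, limit read from the data, passing the limit was not always enough; inconclusive means only one of those two conditions met; inactive means neither condition met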
Target sequence (Q9H3R0 2-372 limits assumed): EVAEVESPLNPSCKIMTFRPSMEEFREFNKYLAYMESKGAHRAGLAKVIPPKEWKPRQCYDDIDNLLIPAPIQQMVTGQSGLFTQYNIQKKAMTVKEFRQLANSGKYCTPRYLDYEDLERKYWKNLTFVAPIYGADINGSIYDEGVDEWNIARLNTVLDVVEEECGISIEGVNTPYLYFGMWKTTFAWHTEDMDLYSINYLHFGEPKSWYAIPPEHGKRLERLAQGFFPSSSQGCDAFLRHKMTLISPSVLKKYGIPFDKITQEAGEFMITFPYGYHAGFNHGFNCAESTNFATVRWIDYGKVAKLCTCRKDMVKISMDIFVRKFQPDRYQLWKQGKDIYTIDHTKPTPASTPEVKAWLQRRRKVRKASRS
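Test system – GST-tagged GASC-1 (JMJD2C) catalytic fragment, aa 2-372 · Medium – HEPES buffer, pH 7.5, plus ascorbate · Reagent – H3K9me3 peptide with Fe(II)/2OG · Compound – one test concentration per compound · Timing – 30 min reaction, 60 min detection, RT · Technique – TR-FRET with Eu antibody and ULight streptavidin, EDTA stop · Read-out basis – inhibition from TR-FRET ratio decrease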
T cruzi growth = T. cruzi proliferation inhibition. AID 624255. 77,000 tested, 5.9% active. inhibition, % at 8.34 µM. T. cruzi beta-gal in NIH3T3, GalScreen luminescence, 90 h;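 active means mean inhibition above about 93%, with at least 55% of replicates each passing it, limit read from the data, passing the limit was not always enough; inconclusive means only one of those two conditions holds; inactive means neither condition holds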
* marks the source's active call; other numbers are inactive results.

What do the screens show for `COc1ccc(-c2ccc3c(c2)[C@H]2[C@H](CCN2Cc2ccncc2)[C@@H](CO)N3)cc1`?
Pf Dd2 inh: -82*; KDM4C inh: 3

Results for Cc1cc(NC(=O)CN(c2cc(Cl)ccc2C)S(C)(=O)=O)ccc1Br ?
IDH1 R132H inh: 0

What do the screens show for `C[C@H]1CN([C@@H](C)CO)C(=O)Cc2cc(N(C)C)ccc2O[C@@H]1CN(C)Cc1ccc(C(=O)Nc2ccccc2N)cc1`?
Pf Dd2 inh: -51; KDM4C inh: 2; T cruzi growth: 74

How did COc1cc2c(cc1NC(=O)CCOc1ccc(C)cc1)oc1ccccc12 do in these assays?
IDH1 R132H inh: 0

What do the screens show for `COC(=O)[C@@H]1[C@@H](CO)[C@@H]2Cn3c(ccc(-c4ccccc4OC)c3=O)[C@@H]2N1CC1CCCCC1`?
Pf Dd2 inh: -48; KDM4C inh: 3

What do the screens show for `C[C@H](CO)N1C[C@H](C)[C@@H](CN(C)Cc2ccccc2)Oc2cc(Br)ccc2S1(=O)=O`?
Pf Dd2 inh: -21; IDH1 R132H inh: 0; KDM4C inh: 3; T cruzi growth: 104

How did C[C@H](CO)N1C[C@H](C)[C@H](CN(C)Cc2ccncc2)Oc2c(NC(=O)c3ccncc3)cccc2C1=O do in these assays?
Pf Dd2 inh: 7; IDH1 R132H inh: -1; KDM4C inh: 0; T cruzi growth: 50

Results for COc1cc(OC)c2ccc(=O)oc2c1CC(O)C(C)(C)OC (configuration not stated) ?
IDH1 R132H inh: 0

What do the screens show for `COc1ccc2c3c([nH]c2c1)[C@@H](CO)N(C(=O)Nc1cccc(F)c1)CC31CN(CC2CCOCC2)C1`?
Pf Dd2 inh: -93*; KDM4C inh: -2

How did CCCN(C)C[C@H]1OCCCC[C@H](C)Oc2ccc(NC(=O)Nc3ccc4c(c3)OCO4)cc2C(=O)N([C@@H](C)CO)C[C@@H]1C do in these assays?
KDM4C inh: -1; T cruzi growth: 44

How did C[C@H](CO)N1C[C@H](C)[C@@H](CN(C)C(=O)Nc2ccc(-c3ccccc3)cc2)OCc2ccccc2-c2c(n(C)c3ccccc23)C1=O do in these assays?
Pf Dd2 inh: -94*; KDM4C inh: -2

How did C[C@@H]1CN([C@H](C)CO)C(=O)c2cc(NC(=O)c3ccncc3)ccc2O[C@@H](C)CCCCO[C@@H]1CN(C)C(=O)Nc1cccc2ccccc12 do in these assays?
Pf Dd2 inh: -90*; IDH1 R132H inh: 2; KDM4C inh: 0

Results for O=C(CC(NC1CCCCC1)C(=O)O)Nc1cccc(Cl)c1 (configuration not stated) ?
IDH1 R132H inh: 0

How did C/C=C/c1ccc2c(c1)O[C@@H](CN(C)CCC)[C@@H](C)CN([C@H](C)CO)S2(=O)=O do in these assays?
Pf Dd2 inh: -11; IDH1 R132H inh: 53*; KDM4C inh: 38*; T cruzi growth: -25

How did COc1ccc(OC)c(NC(=O)Cn2cnc3sc(C)c(-c4ccc(Cl)cc4)c3c2=O)c1 do in these assays?
IDH1 R132H inh: 0

What do the screens show for `CCCN(C)C[C@H]1OCCCC[C@@H](C)Oc2ccc(NS(=O)(=O)c3ccc(OC)cc3)cc2C(=O)N([C@@H](C)CO)C[C@H]1C`?
Pf Dd2 inh: -88*; IDH1 R132H inh: 1; KDM4C inh: -1; T cruzi growth: 37

What do the screens show for `Cc1cc(C)c(NC(=O)CSc2nc(-c3ccccc3)c(-c3ccccc3)[nH]2)c(C)c1`?
IDH1 R132H inh: 0

How did Cc1ccc(S(=O)(=O)Nc2cccc3c2O[C@H](CN(C)Cc2ccc(C(=O)Nc4ccccc4N)cc2)[C@H](C)CN([C@H](C)CO)C3=O)cc1 do in these assays?
Pf Dd2 inh: -85*; KDM4C inh: 3; T cruzi growth: 50

Results for C[C@H](CO)N1C[C@H](C)[C@@H](CN(C)C(=O)CN(C)C)Oc2cc(C#CCC3CCCC3)ccc2S1(=O)=O ?
Pf Dd2 inh: -71; IDH1 R132H inh: 2; KDM4C inh: 2; T cruzi growth: 122

What do the screens show for `CO[C@@H]1CN(C)C(=O)c2cc(NC(=O)c3cccc(F)c3)ccc2OC[C@H](C)N(C(C)=O)C[C@H]1C`?
IDH1 R132H inh: 98*; KDM4C inh: 65*; T cruzi growth: 44

How did COc1ccc(C#Cc2ccc3c(c2)[C@H]2[C@H](CCN2Cc2nccs2)[C@H](CO)N3)cc1 do in these assays?
Pf Dd2 inh: -85*

Results for COc1ccc(C#Cc2ccc3c(c2)[C@@H]2[C@@H](CCN2C(=O)C2CC2)[C@H](CO)N3)cc1 ?
Pf Dd2 inh: -89*; KDM4C inh: -2

How did CC(C)C#Cc1ccc([C@@H]2[C@H]3CN(C(=O)c4ccc5c(c4)OCO5)CCCCN3[C@H]2CO)cc1 do in these assays?
Pf Dd2 inh: -8; KDM4C inh: -1; T cruzi growth: 39

What do the screens show for `CC(C)C#Cc1ccc([C@H]2[C@@H](C#N)N(C(=O)C3CC3)[C@H]2CO)cc1`?
Pf Dd2 inh: -30; KDM4C inh: 0; T cruzi growth: 92

How did COCc1cn(CC[C@@H]2CC[C@H](NC(=O)CCN3CCCCC3)[C@@H](CO)O2)nn1 do in these assays?
Pf Dd2 inh: 6; IDH1 R132H inh: 68*; KDM4C inh: 67*; T cruzi growth: -27

What do the screens show for `CC(C)NC(=O)N(C)C[C@H]1Oc2ncc(C#Cc3ccccc3F)cc2C(=O)N([C@@H](C)CO)C[C@@H]1C`?
Pf Dd2 inh: -82*; IDH1 R132H inh: -1; KDM4C inh: -1; T cruzi growth: 89

How did COc1ccc(S(=O)(=O)N(C)C[C@H]2Oc3cc(C#CC4CCCC4)ccc3S(=O)(=O)N([C@H](C)CO)C[C@@H]2C)cc1 do in these assays?
Pf Dd2 inh: -56; IDH1 R132H inh: 0; KDM4C inh: 2; T cruzi growth: 68

How did O=C(NCCCn1ccnc1)c1ccccc1I do in these assays?
IDH1 R132H inh: 14

Results for C[C@@H]1CN([C@H](C)CO)S(=O)(=O)c2ccc(C#Cc3ccccc3F)cc2O[C@@H]1CN(C)C(=O)Cc1ccncc1 ?
Pf Dd2 inh: -60; IDH1 R132H inh: 1; KDM4C inh: -2

How did C[C@@H]1CN([C@@H](C)CO)C(=O)c2cc(NC(=O)C3CCCCC3)ccc2O[C@@H](C)CCCCO[C@H]1CN(C)S(=O)(=O)c1ccc(Cl)cc1 do in these assays?
Pf Dd2 inh: -83*; T cruzi growth: 87

How did COc1ccc(S(=O)(=O)Nc2ccc3c(c2)C(=O)N([C@H](C)CO)C[C@H](C)[C@@H](CN(C)S(=O)(=O)c2ccc(Cl)cc2)OCCCC[C@H](C)O3)cc1 do in these assays?
Pf Dd2 inh: -64; IDH1 R132H inh: 0; KDM4C inh: -2; T cruzi growth: 93

How did CN(C)c1ccc2c(c1)[C@@H]1C[C@@H](CC(=O)NCC3CC3)O[C@@H](CO)[C@@H]1O2 do in these assays?
Pf Dd2 inh: 4; IDH1 R132H inh: -12; KDM4C inh: 32*; T cruzi growth: 54

Results for C[C@@H]1CN([C@H](C)CO)C(=O)c2cc(NC(=O)Nc3ccc(F)cc3)ccc2O[C@@H](C)CCCCO[C@H]1CN(C)C(=O)Nc1ccc(C(F)(F)F)cc1 ?
Pf Dd2 inh: -35; IDH1 R132H inh: 7; KDM4C inh: 0; T cruzi growth: 83

What do the screens show for `Cc1ccc(C)c(N2CCN(C(=O)CN3CC(c4ccccc4)CC3=O)CC2)c1` (configuration not stated)?
IDH1 R132H inh: 0

How did Cc1cccc(NC(=O)c2cc(NC(=O)CCC(=O)O)ccc2N2CCOCC2)c1 do in these assays?
IDH1 R132H inh: 0

Screening data from PubChem BioAssay.
